Among the data in ChEMBL document CHEMBL4513216, “Probing the Open Global Health Chemical Diversity Library for Multistage-Active Starting Points for Next-Generation Antimalarials” (ACS Infect Dis, 2020) are cytotoxicity values, retold here.

The nature of this data set: Toxicity liver stage against HepG2, at 10uM. In kind it is cell-based. The arrangement: test concentration 10 uM, cell line HepG2-A16-CD81EGFP. To be noted: human, HepG2-A16-CD81EGFP cells; read-out: INHIBITION
An outline of the steps: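 Uninfected HepG2-A16-CD81EGFP cells, 3 × 10^3 per well, 1536-well, plated on prespotted compound at 10 μM final, parasite-free screening media added to match infected plates; puromycin 10 μM positive, DMSO 0.5% negative; run in parallel with 48 h PbLuc assay at 37 °C, 5% CO2; viability by CellTiter-Glo luminescence, normalized to controls.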
As for `Cc1ncsc1C(=O)NC1CCN(CCC(N)=O)CC1`, the cytotoxicity at 10 µM is -10.2%. For the molecule `CCOc1ncnc2c1CCN(S(=O)(=O)CC)CC2`, the cytotoxicity at 10 µM amounted to 3.79%. With `CN1C(=O)C2(CCN(C(=O)c3ccccc3)CC2)c2cc(F)ccc21`, the cytotoxicity at 10 µM was -106%.

On to `CC(NC(=O)NCCCn1cccn1)c1ccc2c(c1)NC(=O)CO2` (stereo not given), for which the cytotoxicity at 10 µM is -5.07%. Regarding `COc1ccc(OC)c(C(O)CNC(=O)Nc2ccc(F)cc2F)c1` (stereo not given), the cytotoxicity at 10 µM is -2.74%. Regarding `COc1cc(Cl)c(NC(=O)c2cc3c([nH]c2=O)CCCC3=O)cc1OC`, the cytotoxicity at 10 µM is -5.21%.

Take `COc1ccc(C(=O)Nc2ccccc2-c2ccc(=O)n(C)n2)nn1`: the cytotoxicity at 10 µM stood at 2.18%. For the molecule `O=C(Nc1ncn(CC(=O)N2CCCCCC2)n1)C1CCCO1` (stereo not given), the cytotoxicity at 10 µM is -4.56%. For the molecule `CC(C)(N)C(=O)N1CCC(c2nccnc2Oc2cccc(F)c2)CC1`, the cytotoxicity at 10 µM is -13.2%.

In the case of `CNC(=O)[C@H]1C[C@H]2CN(C(=O)NC(C)C)C[C@@H]1O2`, the cytotoxicity at 10 µM is -99.8%. With `NCC1[C@H]2CN(Cc3ccccc3)C[C@@H]12` (stereo not given in full), the cytotoxicity at 10 µM is 4.78%. Under `CCOCC1c2c(ncn2C)CCN1C(=O)c1cnc(C)cn1` (stereo not given) stands -108%; under `COc1ccc(CNCc2ccc(N3CCCCC3)nc2)cc1OC`, 1.92%; under `CC(C)C[C@H](NC(=O)Cn1ccc2c(Cl)cccc21)C(=O)O`, 5.19%. Consider `Cc1ccc(Cl)cc1NC(=O)C1CSc2ncc(C)c(=O)n2C1` (stereo not given), for which the cytotoxicity at 10 µM came out at 1.42%. In the case of `CNC(=O)C1CN(C(=O)c2cccs2)CCN(S(C)(=O)=O)C1` (stereo not given), the cytotoxicity at 10 µM was 2.41%.

Take `CC(C)c1nnc2n1CCN(C(=O)c1ccccc1OCC1CC1)C2`: the cytotoxicity at 10 µM amounted to 10.5%. Under `CCc1ccc(C(=O)NCc2cccc(S(=O)(=O)NC)c2)o1` stands -2.31%; under `CN(C)c1nc2n(c(=O)n1)CCN2C(=O)Nc1ccc(Cl)cc1`, 6.36%. With `CCC1(CC)CC(=O)N(CC(O)c2ccc(F)cc2)C1=O` (stereo not given), the cytotoxicity at 10 µM was -0.438%.

Consider `Cc1nc(CN2C[C@@H]3CN(c4ncc(F)cn4)C[C@@H]3C2=O)cs1`, for which the cytotoxicity at 10 µM was -0.673%.

`Cc1nc(C)n(CC2CCCN(CCc3ccccc3)C2)n1` (stereo not given): the cytotoxicity at 10 µM is -3.12%.

Take `Cc1occc1C(=O)N1Cc2nccn2CC(CN2CCCC2)C1` (stereo not given): the cytotoxicity at 10 µM is -105%. For the molecule `OCCn1cc(CN2CCN(CCOc3cccc(F)c3)CC2)cn1`, the cytotoxicity at 10 µM was -10.9%. As for `CCc1nnc2n1CCN(C(=O)c1cc3cc(C)ccc3[nH]1)C2`, the cytotoxicity at 10 µM stood at 0.893%. Take `CS(=O)(=O)N1CCC(c2cncc(Cl)n2)CC1`: the cytotoxicity at 10 µM stood at 16%. Consider `CC(C#N)CNS(=O)(=O)c1ccc(Br)c(F)c1` (stereo not given), for which the cytotoxicity at 10 µM is -12.3%. On to `COCCn1ccc(NC(=O)Nc2ccccn2)n1`, for which the cytotoxicity at 10 µM amounted to 3.18%. In the case of `Cc1nc(CN(C)Cc2nc(-c3ccncc3)no2)co1`, the cytotoxicity at 10 µM is -0.187%.

`CC(C)CC(C)N(C)Cc1nnc(-c2ccco2)o1` (stereo not given): the cytotoxicity at 10 µM was 6.07%.

Take `Cc1cccc(C(=O)N2CCN(S(C)(=O)=O)[C@@H](C)C2)c1Cl`: the cytotoxicity at 10 µM turned out to be 5.58%.

Consider `Cn1ccc(CNC(=O)Nc2ccc(S(=O)(=O)C(F)F)cc2)c1`, for which the cytotoxicity at 10 µM was 5.93%. For the molecule `CCOCC(=O)Nc1nccn1Cc1ccccc1Cl`, the cytotoxicity at 10 µM was -0.678%. Take `CC(C)c1nccn1C1CCCN(C(=O)c2ccc3c(c2)COC3)C1` (stereo not given): the cytotoxicity at 10 µM turned out to be 3.19%. As to `NC(=O)c1cc(C2CCCN(C(=O)CCc3cccs3)C2)n[nH]1` (stereo not given), the cytotoxicity at 10 µM was 2.33%.

`CCc1nc(C2CCCN2C(=O)c2nccnc2N)no1` (stereo not given): the cytotoxicity at 10 µM is -18.7%. Under `Cn1cccc1C(O)CNC(=O)c1ccc(F)c(F)c1` (stereo not given) stands -1.29%. On to `NC(=O)c1cnn2c1NCC(CNCCc1cccs1)C2` (stereo not given), for which the cytotoxicity at 10 µM was -9.63%. Under `CC(SCCNS(=O)(=O)c1cnn(C)c1)c1cccc(F)c1` (stereo not given) stands 17.3%; under `CCCc1n[nH]c(C2CN(CCS(=O)(=O)CC)CCO2)n1` (stereo not given), -5.83%.
